Results reported in BindingDB's records for doi:10.1021/jm0010217 (Menarini Ricerche, 2000).
Bridge positions count the residues as written; N and C are the ends. Square brackets hold non-standard residues; d marks the D form. Peptide text beside a SMILES is read from it. * marks the point of attachment. NH(β-GlcNAc) = CC(=O)N[C@@H]1[C@@H](O)[C@H](O)[C@@H](CO)O[C@H]1N*; Dap = NC[C@H](N)C(=O)O

What was measured:
Substance-K receptor [1] = molecular target: T1, Substance-K receptor (Homo sapiens, UniProt P21452); assay: Compound was evaluated for Kd value against [3H]-SR- 48968 on the Wild-type tachykinin receptor 2
T1 sequence (P21452 whole entry): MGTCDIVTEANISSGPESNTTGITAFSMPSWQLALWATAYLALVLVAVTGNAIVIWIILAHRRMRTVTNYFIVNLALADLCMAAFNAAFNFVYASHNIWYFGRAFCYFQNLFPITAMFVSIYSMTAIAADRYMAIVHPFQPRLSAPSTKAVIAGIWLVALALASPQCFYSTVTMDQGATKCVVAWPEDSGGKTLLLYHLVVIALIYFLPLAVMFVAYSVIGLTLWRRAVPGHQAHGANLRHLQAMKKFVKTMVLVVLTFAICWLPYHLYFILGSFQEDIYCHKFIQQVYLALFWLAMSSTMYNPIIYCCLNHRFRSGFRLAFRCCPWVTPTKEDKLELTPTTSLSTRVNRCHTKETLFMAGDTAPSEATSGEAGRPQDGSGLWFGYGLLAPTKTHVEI

Substance-K receptor [2] = molecular target: T2, Substance-K receptor (Homo sapiens, UniProt P21452, Y266F); assay: Compound was evaluated for Kd value against [3H]-SR- 48968 on the Tyr266Phe mutated human NK-2 receptor
T2 sequence (P21452 whole entry): T1 sequence (P21452 whole entry)

Substance-K receptor [3] = molecular target: T2, Substance-K receptor; assay: Compound was evaluated for Kd value against [125I]NKA on the Tyr266Phe mutated human NK-2 receptor
Substance-K receptor [4] = molecular target: T3, Substance-K receptor (Homo sapiens, UniProt P21452, Y206F); assay: Compound was evaluated for Kd value against [3H]-SR- 48968 on the Tyr206Phe mutated human NK-2 receptor
T3 sequence (P21452 whole entry): T1 sequence (P21452 whole entry)

Substance-K receptor [5] = molecular target: T1, Substance-K receptor; assay: (§1) Compound was evaluated for Kd value against [3H]-SR- 48968 on the Tyr206Ala mutated human NK-2 receptor
Substance-K receptor [6] = molecular target: T4, Substance-K receptor (Homo sapiens, UniProt P21452, F270A); assay: Compound was evaluated for Kd value against [3H]-SR- 48968 on the Phe270Ala mutated human NK-2 receptor
T4 sequence (P21452 whole entry): T1 sequence (P21452 whole entry)

Substance-K receptor [7] = molecular target: T3, Substance-K receptor; assay: Compound was evaluated for Kd value against [125I]-NKA on the Tyr206Phe mutated human NK-2 receptor
Substance-K receptor [8] = molecular target: T1, Substance-K receptor; assay: Compound was evaluated for Kd value against [125I]NKA on the Wild-type tachykinin receptor 2
Substance-K receptor [9] = molecular target: T3, Substance-K receptor; assay: Compound was evaluated for Kd value against [125I]NKA on the Tyr206Phe mutated human NK-2 receptor
Procedure, shortened: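 Human NK-2 receptor carrying the point mutation, transfected into CHO cells. Radioligand binding with [125I]NKA.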

Substance-K receptor [10] = molecular target: T5, Substance-K receptor (Homo sapiens, UniProt P21452, Y206A); assay: as §1
T5 sequence (P21452 whole entry): T1 sequence (P21452 whole entry)

| Compound | Kd (Substance-K receptor [1]) [µM] | Kd (Substance-K receptor [2]) [µM] | Kd (Substance-K receptor [3]) [µM] | Kd (Substance-K receptor [4]) [µM] | Kd (Substance-K receptor [5]) [µM] | Kd (Substance-K receptor [6]) [µM] | Kd (Substance-K receptor [7]) [µM] | Kd (Substance-K receptor [8]) [µM] | Kd (Substance-K receptor [9]) [µM] | Kd (Substance-K receptor [10]) [µM] |
| --- | --- | --- | --- | --- | --- | --- | --- | --- | --- | --- |
| CC(=O)N[C@@H]1[C@@H](O)[C@H](O)[C@@H](CO)O[C@H]1NC(=O)C[C@@H]1NC(=O)[C@H](CC(C)C)NC(=O)[C@@H]2CNC(=O)C[C@H](NC1=O)C(=O)N[C@@H](Cc1c[nH]c3ccccc13)C(=O)N[C@@H](Cc1ccccc1)C(=O)N2 (cyclo(D(NH(β-GlcNAc))DWF[Dap]L); lactam 2-5) | 0.0044 | 0.048 | 0.026 | 0.0019 | > 1 | 0.291 | 0.0031 | 0.0021 | – | – |
| O=C1CCC(=O)N[C@@H](Cc2c[nH]c3ccccc23)C(=O)N[C@@H](Cc2ccccc2)C(=O)N[C@H](Cc2ccccc2)CN1 [MEN-11558] | 0.01 | 0.048 | 0.034 | 0.0013 | – | 0.208 | – | 0.0027 | 0.0036 | 1.96 |
